{"source": "ChEMBL document CHEMBL4033790", "about": "“Design and Synthesis of Novel Deuterated Ligands Functionally Selective for the γ-Aminobutyric Acid Type A Receptor (GABAAR) α6 Subtype with Improved Metabolic Stability and Enhanced Bioavailability” (J Med Chem, 2018)", "key": {"Mus musculus": {"system": "Mus musculus", "test": "Neurotoxicity in Swiss Webster mouse assessed as induction of motor impairment at 40 mg/kg administered via oral gavage measured after 10 to 60 mins by rotarod method", "format": "toxicity, organism-based", "conditions": "in vivo", "in_short": "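Female mice were given a single oral gavage dose of 40 mg/kg, either in 50% PBS/40% propylene glycol/10% DMSO or, for poorly soluble compounds, in 2% polyethylene glycol plus 2.5% hydroxymethyl cellulose. Rotarod performance was tested 10, 30 and 60 min after dosing, with diazepam 5 mg/kg as positive control.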"}, "Liver [1]": {"system": "Liver", "test": "Half life in human liver microsomes at 10 uM by LC-MS/MS analysis", "format": "ADME, microsome", "in_short": "(§1)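 Compound at 10 μM final was preincubated 5 min at 37 °C with NADPH regenerating system in phosphate buffer, pH 7.4. Human or mouse liver microsomes (0.5 mg/mL protein) were added to start the reaction. Samples were taken at 0 (no microsomes) and 10–60 min and measured by LC-MS/MS against an internal standard. Half-life = 0.693/k, with k the slope of ln peak-area ratio versus time. Three experiments, each in duplicate.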"}, "Brain": {"system": "Brain", "test": "AUC (0 to 12 hrs) in Wistar rat brain at 10 mg/kg, ip administered as single dose by HPLC-MS/MS analysis", "format": "ADME, organism-based", "design": "dose 10 mg/kg, time < 12 hr, route intraperitoneal", "conditions": "in vivo"}, "[2]": {"test": "Drug metabolism in human liver microsomes assessed as CYP450 mediated-O-demethylated 2-(4-hydroxyphenyl)-7-(trideuteriomethoxy)-5H-pyrazolo[4,3-c]quinolin-3-one metabolite formation after 60 mins by LC-MS analysis", "format": "ADME", "conditions": "1 h", "in_short": "(§2)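 The 60-min samples from the human or mouse liver microsome incubations (10 µM compound, 0.5 mg/mL protein, NADPH regenerating system, 37 °C, pH 7.4) were run on LC-MS in SIM mode with dual ESI/APCI ionization. The method was calibrated to each component's retention time and mass, and the peak intensities of the parent and O-demethylated metabolites were measured.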"}, "[3]": {"test": "Drug metabolism in human liver microsomes assessed as CYP450 mediated-O-demethylated 7-hydroxy-2-(4-hydroxyphenyl)-2H-pyrazolo[4,3-c]quinolin-3(5H)-one metabolite formation after 60 mins by LC-MS analysis", "format": "ADME", "conditions": "1 h", "in_short": "as §2"}, "[4]": {"test": "Terminal elimination half-life in Wistar rat plasma at 10 mg/kg, ip administered as single dose by HPLC-MS/MS analysis", "format": "ADME, organism-based", "conditions": "read-out: beta t1/2 (converted)", "in_short": "(§3)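 Male Wistar rats (250–350 g) received a single i.p. dose of 10 mg/kg as a 5 mg/ml suspension in 85% water, 14% propylene glycol and 1% Tween 80. Three rats per time point were sacrificed at 5, 20, 60, 180 and 720 min for plasma and brain. Samples were cleaned up by solid-phase extraction and quantified by HPLC-MS/MS.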"}, "[5]": {"test": "Tmax in Wistar rat brain at 10 mg/kg, ip administered as single dose by HPLC-MS/MS analysis", "format": "ADME, organism-based", "in_short": "as §3"}, "[6]": {"test": "Terminal elimination half-life in Wistar rat brain at 10 mg/kg, ip administered as single dose by HPLC-MS/MS analysis", "format": "ADME, organism-based", "conditions": "read-out: beta t1/2 (converted)", "in_short": "as §3"}, "[7]": {"test": "Tmax in Wistar rat plasma at 10 mg/kg, ip administered as single dose by HPLC-MS/MS analysis", "format": "ADME, organism-based", "in_short": "as §3"}, "[8]": {"test": "Ratio of brain AUC (0 to t) to plasma AUC (0 to t), Kp of the compound in Wistar rat at 10 mg/kg, ip administered as single dose by HPLC-MS/MS analysis", "format": "ADME, organism-based"}, "HepG2": {"system": "HepG2", "test": "Cytotoxicity against human HepG2 cells assessed as reduction in cell viability up to 400 uM after 48 hrs by CellTiter-Glo assay", "format": "cell-based", "conditions": "hepg2, 48 h", "in_short": "(§4)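 HEK293T and HepG2 cells grown in high-glucose DMEM with non-essential amino acids, 10 mM HEPES, penicillin/streptomycin and 10% heat-inactivated FBS. Cells were harvested with trypsin and plated; compound was pin-transferred 3 h later. Incubation was 48 h, then CellTiter-Glo luminescence was read. Controls were DMSO (negative) and a cytotoxic aminoketone (positive). Quadruplicates, three independent runs, normalized to controls, nonlinear regression.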"}, "[9]": {"test": "Metabolic stability in mouse liver microsomes assessed as parent compound remaining at 10 uM after 60 mins by LC-MS analysis", "format": "ADME, microsome", "conditions": "read-out: Stability", "in_short": "(§5)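 The 60 min samples of the microsomal incubation (10 μM compound, human or mouse liver microsomes at 0.5 mg/mL, NADPH regenerating system, 37 °C) were analysed by LC-MS. Detection used SIM mode with dual ESI/APCI ionization, calibrated to the retention times and masses of the parent and its O-demethylated metabolites. Peak intensities were measured.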"}, "[10]": {"test": "Drug metabolism in mouse liver microsomes assessed as CYP450 mediated-O-demethylated 7-hydroxy-2-(4-methoxyphenyl)-2H-pyrazolo[4,3-c]quinolin-3(5H)-one metabolite formation after 60 mins by LC-MS analysis", "format": "ADME", "conditions": "1 h", "in_short": "as §2"}, "[11]": {"test": "Drug metabolism in mouse liver microsomes assessed as CYP450 mediated-O-demethylated 7-hydroxy-2-(4-hydroxyphenyl)-2H-pyrazolo[4,3-c]quinolin-3(5H)-one metabolite formation after 60 mins by LC-MS analysis", "format": "ADME", "conditions": "1 h", "in_short": "as §2"}, "[12]": {"test": "Metabolic stability in human liver microsomes assessed as parent compound remaining at 10 uM after 60 mins by LC-MS analysis", "format": "ADME, microsome", "conditions": "read-out: Stability", "in_short": "as §5"}, "[13]": {"test": "Drug metabolism in human liver microsomes assessed as CYP450 mediated-O-demethylated 7-hydroxy-2-(4-methoxyphenyl)-2H-pyrazolo[4,3-c]quinolin-3(5H)-one metabolite formation after 60 mins by LC-MS analysis", "format": "ADME", "conditions": "1 h", "in_short": "as §2"}, "[14]": {"test": "Cmax in Wistar rat plasma at 10 mg/kg, ip administered as single dose measured at 5 to 720 mins post dose by HPLC-MS/MS analysis", "format": "ADME, organism-based", "design": "dose 10 mg/kg, route intraperitoneal", "in_short": "(§6)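 Male Wistar rats (250-350 g) given a single 10 mg/kg i.p. dose of a 5 mg/ml suspension in 85% distilled water, 14% propylene glycol, 1% Tween 80. Three rats per time point (5, 20, 60, 180, 720 min). Blood and brain were collected after sacrifice. Drug was recovered by solid phase extraction and quantified by HPLC-MS/MS.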"}, "[15]": {"test": "Drug metabolism in mouse liver microsomes assessed as CYP450 mediated-O-demethylated 2-(4-hydroxyphenyl)-7-(trideuteriomethoxy)-5H-pyrazolo[4,3-c]quinolin-3-one metabolite formation after 60 mins by LC-MS analysis", "format": "ADME", "conditions": "1 h", "in_short": "as §2"}, "HEK-293T": {"system": "HEK-293T", "test": "Cytotoxicity against HEK293T cells assessed as reduction in cell viability up to 400 uM after 48 hrs by CellTiter-Glo assay", "format": "cell-based", "conditions": "human", "in_short": "as §4"}, "[16]": {"test": "AUC (0 to 12 hrs) in Wistar rat plasma at 10 mg/kg, ip administered as single dose by HPLC-MS/MS analysis", "format": "ADME, organism-based", "design": "time < 12 hr, dose 10 mg/kg, route intraperitoneal"}, "[17]": {"molecular_target": "Voltage-gated inwardly rectifying potassium channel KCNH2 (Homo sapiens, UniProt Q12809)", "sequence (Q12809 whole entry)": "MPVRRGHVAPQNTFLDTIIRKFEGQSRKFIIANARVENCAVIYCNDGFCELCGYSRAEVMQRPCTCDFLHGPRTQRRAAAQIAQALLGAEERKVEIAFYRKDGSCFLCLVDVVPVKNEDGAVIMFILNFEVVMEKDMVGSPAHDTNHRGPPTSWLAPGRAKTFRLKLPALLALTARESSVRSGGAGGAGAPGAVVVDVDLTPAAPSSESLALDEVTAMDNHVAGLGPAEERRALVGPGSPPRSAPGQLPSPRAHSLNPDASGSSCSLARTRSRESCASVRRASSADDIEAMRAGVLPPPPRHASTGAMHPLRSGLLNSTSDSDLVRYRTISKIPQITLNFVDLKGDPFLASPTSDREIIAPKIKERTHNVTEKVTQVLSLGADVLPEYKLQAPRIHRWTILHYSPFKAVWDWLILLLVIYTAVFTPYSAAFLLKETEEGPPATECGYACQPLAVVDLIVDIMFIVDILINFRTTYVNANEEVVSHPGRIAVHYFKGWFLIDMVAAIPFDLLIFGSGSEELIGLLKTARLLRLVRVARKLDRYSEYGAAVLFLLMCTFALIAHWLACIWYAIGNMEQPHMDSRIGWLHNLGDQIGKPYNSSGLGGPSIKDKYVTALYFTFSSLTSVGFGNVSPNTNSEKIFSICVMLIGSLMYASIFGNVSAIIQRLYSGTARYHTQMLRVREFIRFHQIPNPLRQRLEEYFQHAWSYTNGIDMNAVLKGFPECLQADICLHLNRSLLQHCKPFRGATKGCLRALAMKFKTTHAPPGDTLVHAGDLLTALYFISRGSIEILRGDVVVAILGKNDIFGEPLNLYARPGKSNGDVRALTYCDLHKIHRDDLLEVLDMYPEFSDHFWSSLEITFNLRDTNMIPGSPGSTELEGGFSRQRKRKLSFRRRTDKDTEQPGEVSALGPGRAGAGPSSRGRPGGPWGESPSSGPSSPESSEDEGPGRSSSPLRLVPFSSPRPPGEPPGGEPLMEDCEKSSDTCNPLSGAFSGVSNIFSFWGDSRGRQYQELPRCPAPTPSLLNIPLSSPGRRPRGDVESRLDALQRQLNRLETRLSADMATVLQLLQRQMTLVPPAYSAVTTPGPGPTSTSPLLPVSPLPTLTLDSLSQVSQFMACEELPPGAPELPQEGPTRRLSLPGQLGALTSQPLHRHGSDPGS", "test": "Displacement of [3H]-dofetilide from human ERG expressed in HEK cell membranes at >10 uM after 60 to 90 mins by scintillation counting"}, "[18]": {"test": "Cmax in Wistar rat brain at 10 mg/kg, ip administered as single dose measured at 5 to 720 mins post dose by HPLC-MS/MS analysis", "format": "ADME, organism-based", "design": "dose 10 mg/kg, route intraperitoneal", "in_short": "as §6"}, "[19]": {"test": "Solubility of the compound in 0.01M HCl at pH 2 after 2 hrs by LC-MS analysis", "format": "physicochemical", "conditions": "buffer, pH 2, 2 h", "in_short": "(§7)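 10 mg compound dissolved in 2 mL DMAC; 10 μL of this added to 2 mL DI water (pH 7, sonicated) or 2 mL 0.01 M aq HCl (pH 2), held 2 h at 37 °C. Filtered through 0.45 micron filter, then quantified by LC-MS in SIM mode against calibration curves of standards in DMAC (n = 5); n=3.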"}, "Rattus norvegicus": {"species": "Rattus norvegicus", "test": "Displacement of [3H]-flunitrazepam from rat brain GABA-A receptor benzodiazepine site […] at 10 uM after 60 to 90 mins by scintillation counting", "conditions": "tested as the 2H-labelled form"}, "[20]": {"test": "Aqueous solubility of the compound in DI water at pH 7 after 2 hrs by LC-MS analysis", "format": "physicochemical", "conditions": "buffer, pH 7, 2 h", "in_short": "as §7"}, "[21]": {"molecular_target": "Delta-type opioid receptor (Homo sapiens) (UniProt P41143)", "sequence (P41143 whole entry)": "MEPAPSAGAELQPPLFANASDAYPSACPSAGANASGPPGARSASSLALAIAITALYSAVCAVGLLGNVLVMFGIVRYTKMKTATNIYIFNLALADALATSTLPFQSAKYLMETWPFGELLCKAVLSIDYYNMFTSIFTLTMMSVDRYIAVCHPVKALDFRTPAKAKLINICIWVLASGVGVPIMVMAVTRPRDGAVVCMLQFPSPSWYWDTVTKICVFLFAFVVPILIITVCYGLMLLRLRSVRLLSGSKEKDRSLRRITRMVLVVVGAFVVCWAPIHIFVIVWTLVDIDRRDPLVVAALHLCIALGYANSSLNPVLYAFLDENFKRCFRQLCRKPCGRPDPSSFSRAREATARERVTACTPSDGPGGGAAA", "test": "Displacement of [3H]-DADLE from human recombinant DOR expressed in HEK293 cells at 10 uM after 60 to 90 mins by scintillation counting", "format": "cell-based", "conditions": "tested as the 2H-labelled form", "in_short": "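Primary single-concentration radioligand displacement screen run by the NIMH Psychoactive Drug Screening Program across a 46-target panel that includes hERG. The read-out is percent inhibition of specific radioligand binding. Any compound displacing more than 50% of radioligand went on to secondary binding assays to determine Ki.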"}, "Liver [22]": {"system": "Liver", "test": "Half life in mouse liver microsomes at 10 uM by LC-MS/MS analysis", "format": "ADME, microsome", "in_short": "as §1"}}, "note": "Calls of active or inactive are those of the source. The calls are words filed in the database; no cut-off is given here.", "data": [{"compound": "[2H]C([2H])([2H])Oc1ccc2c3nn(-c4ccc(OC)cc4)c(=O)c-3c[nH]c2c1", "values": [{"measurement": "Activity", "setting": "Mus musculus", "result": "Non-Toxic"}, {"measurement": "t1/2", "setting": "Liver [1]", "result": 11.1, "unit": "h"}, {"measurement": "AUC", "setting": "Brain", "result": 4125.92, "unit": "ng·h/g"}, {"measurement": "Drug metabolism", "setting": "[2]", "result": "Metabolite_Detected"}, {"measurement": "Drug metabolism", "setting": "[3]", "result": "Metabolite_Detected"}, {"measurement": "half-life", "setting": "[4]", "result": 2.46, "unit": "h"}, {"measurement": "Tmax", "setting": "[5]", "result": 2.11, "unit": "h"}, {"measurement": "half-life", "setting": "[6]", "result": 2.6, "unit": "h"}, {"measurement": "Tmax", "setting": "[7]", "result": 1.67, "unit": "h"}, {"measurement": "Kp", "setting": "[8]", "result": 0.16}, {"measurement": "Activity", "setting": "HepG2", "result": "Non-Toxic"}, {"measurement": "remaining at 1 h, 10 µM", "setting": "[9]", "result": 93.2, "unit": "%"}, {"measurement": "Drug metabolism", "setting": "[10]", "result": "Metabolite_Detected"}, {"measurement": "Drug metabolism", "setting": "[11]", "result": "Metabolite_Detected"}, {"measurement": "remaining at 1 h, 10 µM", "setting": "[12]", "result": 92, "unit": "%"}, {"measurement": "Drug metabolism", "setting": "[13]", "result": "Metabolite_Detected"}, {"measurement": "Cmax", "setting": "[14]", "result": 3740, "unit": "ng/mL"}, {"measurement": "Drug metabolism", "setting": "[15]", "result": "Metabolite_Detected"}, {"measurement": "Activity", "setting": "HEK-293T", "result": "Non-Toxic"}, {"measurement": "AUC(0-t) at 12 h", "setting": "[16]", "result": 25300, "unit": "ng·h/mL"}, {"measurement": "inhibition (INH)", "setting": "[17]", "result": "Not Active"}, {"measurement": "Cmax", "setting": "[18]", "result": 657, "unit": "ng/g"}]}, {"compound": "COc1ccc(-n2nc3c4cc(Cl)ccc4[nH]cc-3c2=O)cc1", "values": [{"measurement": "Activity", "setting": "Mus musculus", "result": "Non-Toxic"}, {"measurement": "t1/2", "setting": "Liver [1]", "result": 2.3, "unit": "h"}, {"measurement": "solubility", "setting": "[19]", "result": 8.5, "unit": "µM"}, {"measurement": "remaining at 1 h, 10 µM", "setting": "[9]", "result": 69.2, "unit": "%"}, {"measurement": "inhibition", "setting": "Rattus norvegicus", "result": "Active"}, {"measurement": "remaining at 1 h, 10 µM", "setting": "[12]", "result": 72.5, "unit": "%"}, {"measurement": "solubility", "setting": "[20]", "result": 6.4, "unit": "µM"}, {"measurement": "inhibition", "setting": "[21]", "result": "Active"}, {"measurement": "t1/2", "setting": "Liver [22]", "result": 1.9, "unit": "h"}]}]}
